Measured values: ChEMBL document CHEMBL4049387, “Combination of l-Carnitine with Lipophilic Linkage-Donating Gemcitabine Derivatives as Intestinal Novel Organic Cation Transporter 2-Targeting Oral Prodrugs” (J Med Chem, 2017)
Each block holds one compound with its values, some of them ahead of it. The source made the active and inactive calls. No cut-off for these calls is given here.

Experiments:
Rattus norvegicus [1] = assay: AUC (0 to 24 hrs) in Wistar rat at 50 mg/kg, po administered as single dose by UPLC-MS/MS method; type: ADME, organism-based; set-up: dose 50 mg/kg, time < 24 hr, route oral; conditions: in vivo
How it was run: (§1)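 Wistar rats, six per group, single oral dose equivalent to 50 mg/kg gemcitabine; separate group given gemcitabine iv at 7.5 mg/kg. Oral sampling at 5, 10, 15, 30 min and 1, 2, 4, 6, 8, 12, 24 h; iv at 15, 30 min and 2, 4, 8, 12, 24 h. Blood into THU-pretreated heparinized tubes, centrifuged 3000 × g 15 min, plasma at -80 °C. Prodrug and gemcitabine quantified by UPLC-MS/MS. F = AUCpo×Div/AUCiv/Dpo×100%.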

[2] = molecular target: T1, Organic cation/carnitine transporter 2 (Homo sapiens, UniProt O76082); assay: Ratio of drug transport assessed as OCTN2 transporter mediated drug uptake in human Caco2 cells at 100 uM in absence of L-carnitine to drug transport assessed as OCTN2 transporter mediated drug uptake in human Caco2 cells at 100 uM in presence of L-carnitine; type: ADME, cell-based; conditions: caco-2, 100 µM
T1 sequence (O76082 whole entry): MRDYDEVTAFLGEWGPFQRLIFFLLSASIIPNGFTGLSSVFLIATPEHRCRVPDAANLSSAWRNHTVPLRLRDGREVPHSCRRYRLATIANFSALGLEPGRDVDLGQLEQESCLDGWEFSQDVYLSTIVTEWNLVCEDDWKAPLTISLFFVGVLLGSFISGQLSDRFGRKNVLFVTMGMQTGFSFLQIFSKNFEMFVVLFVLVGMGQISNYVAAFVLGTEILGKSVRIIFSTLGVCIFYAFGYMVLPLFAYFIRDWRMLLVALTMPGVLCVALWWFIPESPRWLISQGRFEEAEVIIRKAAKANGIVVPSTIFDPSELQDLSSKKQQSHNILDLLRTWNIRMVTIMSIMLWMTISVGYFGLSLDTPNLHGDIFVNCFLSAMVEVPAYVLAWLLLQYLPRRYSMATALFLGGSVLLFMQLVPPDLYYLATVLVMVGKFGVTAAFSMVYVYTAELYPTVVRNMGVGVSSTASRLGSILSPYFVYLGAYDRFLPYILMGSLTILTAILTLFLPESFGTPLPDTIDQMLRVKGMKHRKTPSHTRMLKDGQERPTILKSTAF

[3] = molecular target: T1, Organic cation/carnitine transporter 2; assay: Drug transport assessed as OCTN2 transporter mediated cell permeability in human Caco2 cells across apical to basolateral side at 25 uM after 15 to 120 mins by UPLC-MS/MS method relative to gemcitabine; type: ADME, cell-based; conditions: caco-2, 25 µM
How it was run: (§2)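 Caco-2 cells seeded at 1.0×10^5 cells/well on 0.4 µm polycarbonate inserts, cultured 21 days in MEM; monolayers with TEER over 250 Ω·cm² used. Compound at 25 µM final in HBSS, added apically, with or without 100 µM L-carnitine, 37 °C. Basolateral samples taken at 15, 30, 45, 60, 90, 120 min. Analysed by UPLC-MS/MS to give Papp. Triplicate runs.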

[4] = molecular target: T1, Organic cation/carnitine transporter 2; assay: Drug transport assessed as Vmax for OCTN2 transporter mediated drug uptake in human Caco2 cells after 10 mins by Eadie-Hofstee plot method; type: ADME, cell-based; conditions: caco-2, 10 min
[5] = Terminal half-life in Wistar rat at 50 mg/kg, po administered as single dose by UPLC-MS/MS method; type: ADME, organism-based; conditions: in vivo, read-out: beta t1/2 (converted); how it was run: as §1
[6] = Tmax in Wistar rat at 50 mg/kg, po administered as single dose by UPLC-MS/MS method; type: ADME, organism-based; conditions: in vivo; how it was run: as §1
BXPC-3 [7] = assay: Cytotoxicity against human BxPC3 cells assessed as decrease in cell viability after 48 hrs by MTT assay; type: functional, cell-based
How it was run: (§3)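 BxPC-3 and Caco-2 cells exposed to compounds for 48 h. Viability read by MTT assay kit. IC50 calculated from dose-response.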

[8] = molecular target: T1, Organic cation/carnitine transporter 2; assay: Ratio of drug transport assessed as OCTN2 transporter mediated cell permeability in human Caco2 cells at 25 uM in absence of L-carnitine to drug transport assessed as OCTN2 transporter mediated cell permeability in human Caco2 cells at 25 uM in presence of L-carnitine; type: ADME, cell-based; conditions: caco-2, 25 µM; how it was run: as §2
[9] = Half life in rat plasma at 5 uM by HPLC method; type: ADME, cell-free
How it was run: (§4)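 Compound at 5 µM final in rat plasma, 20% rat hepatic homogenate or 20% rat intestinal homogenate at 37 °C for 24 h. Homogenates made by homogenizing 0.3 g saline-washed tissue in 1 mL saline, spun 13,000 rpm 4 °C 5 min. Sampled at intervals, analysed by HPLC. t1/2 = 0.693/k.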

[10] = Half life in rat hepatic homogenates at 5 uM by HPLC method; type: ADME, tissue-based, Liver; how it was run: as §4
[11] = Half life in rat intestinal homogenates at 5 uM by HPLC method; type: ADME, tissue-based, Intestine; how it was run: as §4
[12] = Half life in pH 7.4 phosphate buffer at 5 uM by HPLC method; type: physicochemical
How it was run: (§5)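 Compound dissolved at 5 µM in phosphate buffer (pH 1.2, 6.8 or 7.4), held at 37 °C for 24 h. Aliquots taken at intervals and analysed by HPLC. t1/2 = 0.693/k from linear regression of pseudo-first-order kinetics.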

[13] = Half life in pH 1.2 phosphate buffer at 5 uM by HPLC method; type: physicochemical; how it was run: as §5
[14] = Half life in pH 6.8 phosphate buffer at 5 uM by HPLC method; type: physicochemical; how it was run: as §5
[15] = Drug level in Wistar rat portal blood at 50 mg/kg administered as single dose at 2 hrs by UPLC-MS/MS method; type: ADME, organism-based; conditions: read-out: Drug uptake
How it was run: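 Rats given single oral dose equivalent to 50 mg/kg gemcitabine. Portal vein and systemic plasma sampled at 2 h. Prodrug and gemcitabine measured by UPLC-MS/MS.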

[16] = Oral bioavailability in Wistar rat at 50 mg/kg administered as single dose by UPLC-MS/MS method; type: ADME, organism-based; conditions: in vivo; how it was run: as §1
OCTN2 = assay: Ratio of drug transport in OCTN2 (unknown origin) expressing HEK293 cells assessed as transporter-mediated drug uptake at 25 uM to drug uptake in HEK293 cells at 25 uM; type: ADME, cell-based; conditions: human, HEK293 cells expressing OCTN2, against HEK293 cells
How it was run: (§6)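 OCTN2-transfected HEK293 cells and mock HEK293 cells incubated with 25 µM compound at 37 °C for 15 min, then cellular uptake measured; n = 2.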

[17] = molecular target: T1, Organic cation/carnitine transporter 2; assay: Ratio of drug transport assessed as OCTN2 transporter mediated drug uptake in human Caco2 cells at 1 to 800 uM in presence of Na+ to drug transport assessed as OCTN2 transporter mediated drug uptake in human Caco2 cells at 1 to 800 uM in presence of N-methyl-D-glucamine; type: ADME, cell-based; conditions: caco-2, 800 µM
[18] = Stability of the compound in pH 6.8 phosphate buffer at 5 uM by HPLC method; type: physicochemical; conditions: pH 6.8, 5 µM; how it was run: as §5
[19] = molecular target: T2, Organic cation/carnitine transporter 2 (Rattus norvegicus, UniProt O70594); assay: Ratio of drug transport assessed as OCTN2 transporter mediated effective permeability in rat jejunum at 76 uM in absence of L-carnitine to drug transport assessed as OCTN2 transporter mediated effective permeability in rat jejunum at 76 uM in presence of L-carnitine; type: ADME
T2 sequence (O70594 whole entry): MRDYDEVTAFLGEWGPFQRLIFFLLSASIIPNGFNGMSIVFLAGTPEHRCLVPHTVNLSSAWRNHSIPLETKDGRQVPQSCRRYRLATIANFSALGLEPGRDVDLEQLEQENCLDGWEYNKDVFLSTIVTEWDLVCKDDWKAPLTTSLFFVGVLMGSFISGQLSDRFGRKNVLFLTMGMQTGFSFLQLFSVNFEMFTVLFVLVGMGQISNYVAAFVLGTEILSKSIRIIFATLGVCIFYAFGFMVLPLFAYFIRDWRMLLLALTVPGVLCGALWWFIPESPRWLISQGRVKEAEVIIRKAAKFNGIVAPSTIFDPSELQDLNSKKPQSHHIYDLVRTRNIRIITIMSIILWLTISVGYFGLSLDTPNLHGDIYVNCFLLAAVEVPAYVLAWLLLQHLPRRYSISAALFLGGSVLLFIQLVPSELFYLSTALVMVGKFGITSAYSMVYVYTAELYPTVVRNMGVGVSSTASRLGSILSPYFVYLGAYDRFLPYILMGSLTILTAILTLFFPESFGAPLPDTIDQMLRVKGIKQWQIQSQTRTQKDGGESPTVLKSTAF

[20] = Oral bioavailability in Wistar rat at 50 mg/kg administered as single dose in presence of L-carnitine by UPLC-MS/MS method; type: ADME, organism-based; conditions: in vivo, with L-carnitine
How it was run: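 Rats dosed orally with prodrug at a gemcitabine-equivalent dose of 50 mg/kg, co-administered with 40 mM L-carnitine. Serial blood at 5 min–24 h into THU-pretreated heparinized tubes. Plasma measured by UPLC-MS/MS. Absolute bioavailability calculated against iv gemcitabine at 7.5 mg/kg.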

[21] = molecular target: T2, Organic cation/carnitine transporter 2; assay: Ratio of drug transport assessed as OCTN2 transporter mediated effective permeability in rat duodenum at 76 uM in absence of L-carnitine to drug transport assessed as OCTN2 transporter mediated effective permeability in rat duodenum at 76 uM in presence of L-carnitine; type: ADME
[22] = Cmax in Wistar rat at 50 mg/kg, po administered as single dose by UPLC-MS/MS method; type: ADME, organism-based; set-up: dose 50 mg/kg, route oral; conditions: in vivo; how it was run: as §1
Rattus norvegicus [23] = assay: AUC (0 to 24 hrs) in Wistar rat at 7.5 mg/kg, iv administered as single dose by UPLC-MS/MS method; type: ADME, organism-based; set-up: dose 7.5 mg/kg, time < 24 hr, route intravenous; conditions: in vivo; how it was run: as §1
BXPC-3 [24] = assay: Cytotoxicity against human BxPC3 cells assessed as decrease in cell viability at 0.1 to 200 uM after 48 hrs by MTT assay; type: functional, cell-based; how it was run: as §3
[25] = Cmax in Wistar rat at 7.5 mg/kg, iv administered as single dose by UPLC-MS/MS method; type: ADME, organism-based; set-up: dose 7.5 mg/kg, route intravenous; conditions: in vivo; how it was run: as §1
[26] = Tmax in Wistar rat at 7.5 mg/kg, iv administered as single dose by UPLC-MS/MS method; type: ADME, organism-based; conditions: in vivo; how it was run: as §1
[27] = Terminal half-life in Wistar rat at 7.5 mg/kg, iv administered as single dose by UPLC-MS/MS method; type: ADME, organism-based; conditions: in vivo, read-out: beta t1/2 (converted); how it was run: as §1
[28] = Drug uptake in HEK293 cells at 25 uM after 15 mins by UPLC-MS/MS method; type: ADME, cell-based; conditions: human, hek293, 0.25 h; how it was run: as §6

Compound: C[N+](C)(C)CC(CC(=O)[O-])OC(=O)CCCCCCC(=O)Nc1ccn([C@@H]2O[C@H](CO)[C@@H](O)C2(F)F)c(=O)n1 (some centres not stated)
AUC (Rattus norvegicus [1]): 11100 ng·h/mL
Ratio [2]: 2.2 to 3.7
fold change (FC) [3]: 5 to 15
Vmax [4]: 0.4344 nmol/mg
half-life [5]: 2.3 h
Tmax [6]: 1.2 h
Activity (BXPC-3 [7]): Dose-dependent effect
Ratio [8]: 1.6 to 3.6

Compound: C[N+](C)(C)CC(CC(=O)[O-])OC(=O)CCC(=O)Nc1ccn([C@@H]2O[C@H](CO)[C@@H](O)C2(F)F)c(=O)n1 (some centres not stated)
concentration at 2 h [15]: 2460 ng/mL
half-life at 5 µM [9]: 3.7 h
half-life at 5 µM [10]: 15.5 h
bioavailability [16]: 12%
uptake ratio at 25 µM (OCTN2): 3 to 8
AUC (Rattus norvegicus [1]): 14900 ng·h/mL
Ratio [17]: 2 to 10
Stability [18]: Stable
half-life at 5 µM [11]: 50.9 h
Ratio [2]: 2.2 to 3.7
fold change (FC) [3]: 5 to 15
Vmax [4]: 0.2013 nmol/mg
half-life at 5 µM [12]: 28.4 h
half-life at 5 µM [13]: 5.5 h
Ratio [19]: 25
half-life [5]: 6.2 h
Tmax [6]: 1 h
bioavailability [20]: 6%
Ratio [21]: 25
Activity (BXPC-3 [7]): Dose-dependent effect
Ratio [8]: 1.6 to 3.6

Compound: C[N+](C)(C)CC(CC(=O)[O-])OC(=O)CCCCCCCCC(=O)Nc1ccn([C@@H]2O[C@H](CO)[C@@H](O)C2(F)F)c(=O)n1 (some centres not stated)
AUC (Rattus norvegicus [1]): 15900 ng·h/mL
Ratio [2]: 2.2 to 3.7
Vmax [4]: 0.3884 nmol/mg
half-life [5]: 5.4 h
Tmax [6]: 1.8 h
Activity (BXPC-3 [7]): Dose-dependent effect
Ratio [8]: 1.6 to 3.6

The next lines start with results.

half-life at 5 µM [9]: 1.7 h
half-life at 5 µM [10]: 32.7 h
AUC (Rattus norvegicus [1]): 9030 ng·h/mL
half-life at 5 µM [11]: 116 h
half-life at 5 µM [12]: 10.3 h
half-life at 5 µM [13]: 1 h
half-life [5]: 4.3 h
Tmax [6]: 1.9 h
half-life at 5 µM [14]: 45.9 h
Compound: CCCC(=O)Nc1ccn([C@@H]2O[C@H](CO)[C@@H](O)C2(F)F)c(=O)n1

concentration at 2 h [15]: 199 ng/mL
bioavailability [16]: 3.2%
Cmax [22]: 1320 ng/mL
AUC (Rattus norvegicus [23]): 26700 ng·h/mL
AUC (Rattus norvegicus [1]): 5620 ng·h/mL
Cmax [25]: 7100 ng/mL
Tmax [26]: 0.5 h
half-life [5]: 2.3 h
Tmax [6]: 1.7 h
half-life [27]: 4.4 h
Drug uptake [28]: Not Active
Compound: Nc1ccn([C@@H]2O[C@H](CO)[C@@H](O)C2(F)F)c(=O)n1 [GEMCITABINE]
Activity (BXPC-3 [24]): Active
